# Entries after “also recorded” stand apart in the source; their conditions may differ.
# Key:
# C. albicans ATCC 10231 [1] = test: Minimum inhibitory concentration; format: cell-based; conditions: Candida albicans, ATCC10231, read-out: Minimum inhibitory concentration (MIC) C. albicans ATCC 10231
# Procedure, shortened: (§1)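 Exponential-phase yeast were washed three times in PBS and suspended at 1 × 10^3 CFU/mL in RPMI 1640. Test compound and fluconazole comparator were twofold serially diluted in microplates, each concentration in triplicate wells. Growth was read as OD600, from which the MIC was determined.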
# C. albicans ATCC 14053 = test: Minimum inhibitory concentration; format: cell-based; conditions: Candida albicans, ATCC14053, read-out: Minimum inhibitory concentration (MIC) C. albicans ATCC 14053
# Procedure, shortened: as §1
# C. albicans ATCC 90028 = test: Activity against additional fungal strains; format: cell-based; conditions: Table 2; no quantity or unit printed
# Procedure, shortened: (§2)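 Fungi in exponential phase were washed three times in PBS and resuspended at 1 × 10^3 CFU mL−1 in RPMI 1640. Test compound and fluconazole were serially diluted twofold in 96-well plates, in triplicate wells per concentration. MIC was derived from OD600 readings.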
# C. albicans ATCC 24433 = test: Activity against additional fungal strains; format: cell-based; conditions: Table 2; no quantity or unit printed
# Procedure, shortened: as §2
# F. solani 52628 = test: Activity against additional fungal strains; format: cell-based; conditions: Table 2; no quantity or unit printed
# Procedure, shortened: as §2
# F. solani 46492 = test: Activity against additional fungal strains; format: cell-based; conditions: Table 2; no quantity or unit printed
# Procedure, shortened: as §2
# [2] = system: A. brasiliensis TCC 16404; test: Activity against additional fungal strains; format: cell-based; conditions: Table 2; no quantity or unit printed
# Procedure, shortened: as §2
# FO MYA 3461 = test: Activity against additional fungal strains; format: cell-based; conditions: Table 2; no quantity or unit printed
# Procedure, shortened: as §2
# [3] = system: various bacteria and fungi; test: Broad-spectrum antibacterial and antifungal MIC; format: cell-based; conditions: read-out: MIC (broad-spectrum antibacterial and antifungal activity)
# C. albicans ATCC 10231 [4] = test: Time–kill kinetics; format: cell-based; conditions: 8 × MIC, after 8 h
# Procedure, shortened: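 C. albicans in exponential phase was diluted to 1.5 × 10^6 cells per mL in RPMI 1640, in 5 mL tubes. Drug was added and tubes were shaken at 200 rpm and 30 °C. 100 μL aliquots went to microtiter wells, were incubated at 37 °C, and OD600 was read to estimate cell concentration.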
# C. albicans ATCC 10231 [5] = test: Drug-resistance study; format: cell-based; conditions: after 28 serial passages
# Procedure, shortened: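 Resistance development in C. albicans: the MIC of the test compound was first determined by the fungal broth microdilution method, then that determination was repeated continuously over 28 days.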
# [6] = Cytotoxicity, CCK-8 assay; format: cell-based; conditions: human, HUVECs (human umbilical vein endothelial cells)
# [7] = Cytotoxicity, CCK-8 assay; format: cell-based; conditions: human, Caco-2
# rabbit red blood cells = test: Hemolysis assay; format: cell-based
# Procedure, shortened: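 Rabbit erythrocytes (4% v/v in PBS) were mixed 1:1 with test compound in PBS, giving final concentrations of 2–256 μg mL−1, and incubated for 1 h at 37 °C. Samples were centrifuged at 1000g for 5 min and supernatant A490 was read. Controls were 1% Triton X-100 and PBS. Hemolysis (%) = [(sample − PBS)/(Triton − PBS)] × 100, in triplicate.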
# C. albicans ATCC 10231 [8] = test: SYTOX Green membrane integrity assay; format: cell-based; conditions: 4 × MIC; over 20 min
# Procedure, shortened: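 Overnight C. albicans was washed three times in PBS and set to OD600 0.2 in PBS. Cells were loaded with 0.3 μM SYTOX Green in the dark. Once the signal plateaued, test compound in PBS/DMF (final DMF 0.5%) was added. Fluorescence (ex 504 nm, em 523 nm) was monitored continuously for 1–2 h.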
# Calcein leakage assay = conditions: liposomes mimicking fungal membranes
# Procedure, shortened: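 Large unilamellar vesicles of DOPC/DOPE/PI (2:1:1) with 15 wt% ergosterol were made by film hydration in 80 mM calcein, 50 mM HEPES, 100 mM NaCl, 0.3 mM EDTA, pH 7.4. They were freeze–thawed 10×, extruded through 100 nm filters, gel-filtered, and quantified by total phosphorus. Test compound was added in HEPES buffer with 5% DMF. Read at ex 490/em 520 nm; % leakage = (Ft−Fmin)/(Fmax−Fmin)×100, with Fmax from 1% Triton X-100.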
# [9] = system: C. albicans ATCC 10231 biofilm; test: Inhibition of biofilm formation; format: cell-based; conditions: in vitro
# Procedure, shortened: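 Exponential-phase fungi at 1 × 10^6 CFU mL−1 in RPMI 1640 were allowed to adhere for 1.5 h at 37 °C, then washed twice with PBS. Fresh RPMI containing graded concentrations of test compound was added for 24 h at 37 °C in the dark. Adherent cells were stained for 3 h at 37 °C and OD was read. Results are given as % inhibition of formation.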
# [10] = system: C. albicans ATCC 10231 biofilm; test: Biofilm eradication; format: cell-based; conditions: in vitro
# Procedure, shortened: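 Overnight C. albicans was adjusted to 1 × 10^6–10^7 CFU mL−1 and grown statically for 24 h at 37 °C to give mature biofilms. After two PBS rinses, biofilms were treated with test compound in fresh medium for 24 h at 37 °C; amphotericin B was the positive control and medium alone the negative control. Staining used 0.1% crystal violet for 15 min, then 95% ethanol solubilisation and OD590. Eradication (%) = [1 − OD_test/OD_negative] × 100.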
# CYP24A1 = target: T1, CYP24A1 (Homo sapiens, UniProt Q07973); test: CYP24-inhibition assay; format: biochemical
# T1 sequence (Q07973 36-514): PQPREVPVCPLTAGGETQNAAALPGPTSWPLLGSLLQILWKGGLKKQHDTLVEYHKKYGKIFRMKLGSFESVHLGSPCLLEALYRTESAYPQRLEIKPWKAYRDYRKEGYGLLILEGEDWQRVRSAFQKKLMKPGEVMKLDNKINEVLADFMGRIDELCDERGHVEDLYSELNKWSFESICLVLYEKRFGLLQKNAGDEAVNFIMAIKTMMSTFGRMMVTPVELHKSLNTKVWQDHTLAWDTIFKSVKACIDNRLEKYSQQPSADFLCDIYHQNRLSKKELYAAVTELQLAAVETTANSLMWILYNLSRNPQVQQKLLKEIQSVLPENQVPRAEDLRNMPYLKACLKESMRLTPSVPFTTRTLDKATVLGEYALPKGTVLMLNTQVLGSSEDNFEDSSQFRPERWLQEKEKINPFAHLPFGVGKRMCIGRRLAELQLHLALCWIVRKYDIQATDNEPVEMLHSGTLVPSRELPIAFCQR
# Procedure, shortened: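 Reconstituted system: 5 nM CYP24, 0.5 μM adrenodoxin and 0.05 μM adrenodoxin reductase in 100 mM Tris–HCl pH 7.4 with 1 mM EDTA. Test compound (50–200 μM) was preincubated for 15 min at room temperature. 5 μM 1,25-D3 and 1 mM NADPH were then added for 10 min at 37 °C. The reaction was stopped with 4 volumes of chloroform/methanol 3:1, and conversion was measured by C18 HPLC with UV detection at 265 nm.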
# [11] = system: CYP24A1 mRNA in HEK293T cells; test: CYP24A1 mRNA levels by quantitative PCR; format: cell-based
# [12] = system: metabolic clearance of 1,25(OH)2D3 in HEK293T cells; test: Retention of 1,25; format: cell-based; conditions: 10^−7 M compound; after 24 h; LC-MS/MS
# Candida albicans = conditions: lack of antifungal activity; cited from earlier work
compound,measurement,setting,value
"Oc1ccc(O)c(C=Nc2ncn[nH]2)c1 [3c, 2-{[(1H-1,2,4-Triazol-5-yl)imino]methyl}benzene-1,4-diol]",MIC,C. albicans ATCC 10231 [1],16 µg/mL
same,MIC,C. albicans ATCC 14053,16 µg/mL
same,Interaction against varied fungal strains: C. albicans ATCC 90028,C. albicans ATCC 90028,16
same,Interaction against varied fungal strains: C. albicans ATCC 24433,C. albicans ATCC 24433,16
same,Interaction against varied fungal strains: F. solani 52628,F. solani 52628,32
same,Interaction against varied fungal strains: F. solani 46492,F. solani 46492,32
same,Interaction against varied fungal strains: A. brasiliensis TCC 16404,[2],32
same,Interaction against varied fungal strains: FO MYA 3461,FO MYA 3461,32
same,MIC,[3],16 µg/mL
same,Time–kill: growth of C. albicans ATCC 10231,C. albicans ATCC 10231 [4],complete inhibition
same,Increase of MIC value in resistance development,C. albicans ATCC 10231 [5],no more than 8 fold
same,"viability at 24 h, 64 μg mL^−1",[6],> 95%
same,"viability at 24 h, 128 μg mL^−1",[6],> 80%
same,"viability at 24 h, 64 μg mL^−1",[7],> 95%
same,"viability at 24 h, 128 μg mL^−1",[7],> 80%
same,Hemolysis of rabbit red blood cells,"rabbit red blood cells; 16–128 μg mL^−1, 37 °C, 1 h",no significant hemolysis
same,Half hemolytic concentration (HC50),rabbit red blood cells; rabbit red blood cells,> 256 µg/mL
same,SYTOX Green fluorescence (membrane integrity),C. albicans ATCC 10231 [8],gradual increase in fluorescence
same,Calcein leakage from LUVs,Calcein leakage assay,induced leakage of the contents in a dose-dependent manner
same,Inhibition of C. albicans biofilm formation,[9],effectively inhibited
same,Disruption of pre-formed mature biofilms,[10],significantly disrupted
same,IC50,CYP24A1,202 µM
same,inhibition at 100 µM,CYP24A1; read-out: Inhibition of CYP24A1,32%
same,"CYP24A1 mRNA expression, co-treatment with 1,25(OH)2D3","[11]; 3c 10^−10 M + 1,25(OH)2D3 10^−9 M, 24 h, relative to 1,25(OH)2D3 alone",markedly enhanced
same,"CYP24A1 mRNA expression, compound alone","[11]; 10^−7 M, HEK293T cells, versus solvent control",did not affect; also recorded: did not alter
same,"Up-regulation of CYP24A1 mRNA levels when combined with 1,25(OH)2D3","[11]; cellular models, combined with 1,25(OH)2D3",approximately twofold
same,"Average concentration of 1,25(OH)2D3 remaining in HEK293T cell culture",[12],495 pM
O=C(NC[C@@H](c1ccccc1)n1ccnc1)c1ccc(-c2ccc(Cl)cc2)cc1 [VID400],MIC against Candida albicans,Candida albicans,> 128 µg/mL
